26 molecules from ChEMBL document CHEMBL4613235, “A scaffold replacement approach towards new sirtuin 2 inhibitors” (Bioorg Med Chem, 2020) can be followed below.

Each structure is given as a SMILES string.

Experiment [1] addresses T1, NAD-dependent protein deacetylase sirtuin-1 (Homo sapiens) (UniProt Q96EB6).
T1 sequence (whole entry): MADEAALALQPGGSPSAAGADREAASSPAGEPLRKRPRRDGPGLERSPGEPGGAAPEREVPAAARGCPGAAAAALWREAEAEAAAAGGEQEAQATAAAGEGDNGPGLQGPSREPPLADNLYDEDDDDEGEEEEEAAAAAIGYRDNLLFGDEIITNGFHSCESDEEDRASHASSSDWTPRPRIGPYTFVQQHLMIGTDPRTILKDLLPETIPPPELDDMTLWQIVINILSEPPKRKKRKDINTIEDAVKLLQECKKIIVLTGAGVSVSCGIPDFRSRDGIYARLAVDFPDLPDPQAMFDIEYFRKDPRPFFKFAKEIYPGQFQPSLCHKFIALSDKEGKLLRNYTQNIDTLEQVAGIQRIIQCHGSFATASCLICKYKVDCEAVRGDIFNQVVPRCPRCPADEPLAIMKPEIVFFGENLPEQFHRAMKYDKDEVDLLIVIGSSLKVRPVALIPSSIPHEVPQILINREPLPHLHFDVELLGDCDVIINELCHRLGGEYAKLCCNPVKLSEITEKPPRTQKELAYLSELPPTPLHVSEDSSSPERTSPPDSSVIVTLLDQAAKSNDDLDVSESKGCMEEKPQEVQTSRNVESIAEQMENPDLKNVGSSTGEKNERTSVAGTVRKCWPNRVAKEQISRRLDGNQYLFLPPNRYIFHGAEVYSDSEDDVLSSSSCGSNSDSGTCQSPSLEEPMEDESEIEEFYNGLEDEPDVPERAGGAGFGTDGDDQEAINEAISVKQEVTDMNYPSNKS
In words: Inhibition of recombinant GST-tagged human SIRT1 at 200 uM using FLUOR DE LYS SIRT1 as substrate preincubated with substrate for 5 mins followed by enzyme addition and measured after 1 hr in presence of NAD+ by fluorescence based assay relative to control. Put shortly:
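Fluor de Lys assay using GST-SIRT1 produced in-house and acetylated peptide substrate KI177 at 0.7 Km, with NAD+ at 0.9 Km in SIRT assay buffer. Buffer, substrate, NAD+ and compound in DMSO were preincubated 5 min at room temp, then enzyme was added and run 1 h at 37 °C. Developer plus nicotinamide was added for 45 min at 37 °C. Read at ex 370/em 460 nm. SD, n = 3.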

Experiment [2] concerns the target T2, NAD-dependent protein deacetylase sirtuin-3, mitochondrial (Homo sapiens) (UniProt Q9NTG7).
T2 sequence (whole entry): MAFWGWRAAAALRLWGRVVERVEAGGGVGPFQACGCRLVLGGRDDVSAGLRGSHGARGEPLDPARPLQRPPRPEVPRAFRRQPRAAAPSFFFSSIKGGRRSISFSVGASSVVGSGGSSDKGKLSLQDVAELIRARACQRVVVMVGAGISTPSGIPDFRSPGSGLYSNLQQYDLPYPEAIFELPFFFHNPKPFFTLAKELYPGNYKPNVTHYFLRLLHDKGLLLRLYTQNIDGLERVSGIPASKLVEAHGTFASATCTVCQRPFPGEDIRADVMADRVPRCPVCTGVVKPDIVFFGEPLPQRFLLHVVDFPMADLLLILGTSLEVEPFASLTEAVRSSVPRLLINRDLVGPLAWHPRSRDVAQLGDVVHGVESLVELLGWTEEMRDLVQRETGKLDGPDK
In words: Inhibition of recombinant N-terminal His-tagged human sirtuin 3 (102 to 399 residues) expressed in Escherichia coli at 200 uM using fluor de lys SIRT2 as substrate preincubated with substrate for 5 mins followed by enzyme addition and measured after 1 hr in presence of NAD+ by fluorescence based assay relative to control. In a few lines: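 Purchased recombinant His-SIRT3 was used with Fluor de Lys acetylated peptide substrate KI179 at 0.7 Km and NAD+ at 0.9 Km in SIRT assay buffer. Compound in DMSO was preincubated 5 min at room temp with buffer, substrate and NAD+; enzyme addition began the 1 h, 37 °C reaction. Developer with nicotinamide followed for 45 min at 37 °C; ex 370/em 460 nm read-out. SD, n = 3.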

Experiment [3] addresses T3, NAD-dependent protein deacetylase sirtuin-2 (Homo sapiens) (UniProt Q8IXJ6).
T3 sequence (whole entry): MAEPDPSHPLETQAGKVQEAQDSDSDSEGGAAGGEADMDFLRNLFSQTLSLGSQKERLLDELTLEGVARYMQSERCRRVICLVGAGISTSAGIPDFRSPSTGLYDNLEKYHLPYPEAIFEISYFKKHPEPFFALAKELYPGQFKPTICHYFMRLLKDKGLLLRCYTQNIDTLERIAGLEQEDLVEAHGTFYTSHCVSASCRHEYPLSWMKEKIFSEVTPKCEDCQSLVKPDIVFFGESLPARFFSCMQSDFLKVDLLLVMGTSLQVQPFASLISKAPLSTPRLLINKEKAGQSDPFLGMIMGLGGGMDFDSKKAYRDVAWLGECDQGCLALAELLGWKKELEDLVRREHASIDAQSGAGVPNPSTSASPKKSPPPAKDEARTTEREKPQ
In words: Inhibition of recombinant GST-tagged human SIRT2 expressed in Escherichia coli at 200 uM using FLUOR DE LYS SIRT2 as substrate preincubated with substrate for 5 mins followed by enzyme addition and measured after 1 hr in presence of NAD+ by fluorescence based assay relative to control. In a few lines: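 Fluor de Lys assay using GST-SIRT2 produced in-house and acetylated peptide substrate KI179 at 0.7 Km, with NAD+ at 0.9 Km in SIRT assay buffer. Buffer, substrate, NAD+ and compound in DMSO were preincubated 5 min at room temp; enzyme started the 1 h, 37 °C reaction. Developer with nicotinamide was added for 45 min at 37 °C; fluorescence read at ex 370/em 460 nm. SD, n = 3.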

`O=C1c2ccc(Br)cc2S(=O)(=O)N1CCc1ccc(O)cc1`: the values for the inhibition in experiment [1], in experiment [2] and in experiment [3] were 5.2%, 15% and 12%, respectively. In the same order, the values of `CCOC(=O)CCCN1C(=O)c2ccccc2S1(=O)=O` are 8.7%, 7.2% and 13%. In the same order, the values of `O=S1(=O)NC(CCc2ccccc2)Nc2c(Br)cc(Br)cc21` (centres undefined) are 4.6%, 54% and 47%. On to `O=S1(=O)NC(CCc2ccccc2)=Cc2ccc(Br)cc21`, for which the inhibition (in general, the change of the read-out against control, counted positive when it falls) in experiment [3] is 35%.

As for `O=S1(=O)N=C(CCc2cccc(Br)c2)Nc2c(Br)cc(Br)cc21`, the inhibition in experiment [1] is 0%; in experiment [2], 3.2%; in experiment [3], 24%.

As for `O=C1c2ccccc2S(=O)(=O)N1CCCc1cccnc1`, the values for the inhibition in experiment [1], in experiment [2] and in experiment [3] were 17%, 14% and 12%, respectively.

Turning to `CCCCCN1C(=O)c2ccccc2S1(=O)=O`, the inhibition in experiment [3] is 34%. On the same count and under the same terms, the same measure for `COC(=O)CCCCc1cc(=O)c2cc(Cl)cc(Br)c2[nH]1`: 53%; for `O=C1c2ccc(Br)cc2S(=O)(=O)N1CCc1cccc([N+](=O)[O-])c1`: 6.2%. Consider `CCCCCC1Nc2c(Br)cc(Br)cc2S(=O)(=O)N1` (centres undefined), for which the inhibition in experiment [1] worked out at 4.4%; in experiment [2] it was 5.8%; in experiment [3], 32%.

On to `O=C1c2ccc(Br)cc2S(=O)(=O)N1CCc1ccccc1`, for which the inhibition in experiment [1] came to 3.8%; in experiment [2], 1.6%; in experiment [3] it was 4.7%. Turning to `O=S1(=O)NC(CCc2cccc(Br)c2)Nc2c(Br)cc(Br)cc21` (centres undefined), the inhibition in experiment [1] was 9.7%; in experiment [2] it was 9.9%; in experiment [3], 59%.

Regarding `O=C1CCC(=O)N1CCN1C(=O)c2ccc(Br)cc2S1(=O)=O`, in experiment [3], the inhibition stood at 13%. As to `O=C1c2ccc(Br)cc2S(=O)(=O)N1CCc1cccc(Br)c1`, in experiment [3], the inhibition came out at 15%.

`O=c1cc(Cc2ccccc2)[nH]c2c(Br)cc(Cl)cc12`: the inhibition is 7.6% in experiment [1], 41% in experiment [2] and 58% in experiment [3]. For the molecule `CCCCCc1cc(=O)c2cc(Cl)cc(Br)c2[nH]1`, the inhibition in experiment [3] was 26%. Turning to `O=c1ccc2cc(CCC3Nc4c(Br)cc(Br)cc4S(=O)(=O)N3)ccc2[nH]1` (centres undefined), the figures for the inhibition in experiment [1], in experiment [2] and in experiment [3] were 25%, 28% and 74%, respectively.

For `CCCCCc1cc(=O)c2cc(Cl)cc(Br)c2o1`, the inhibition was 9.8% in experiment [1] and 4.5% in experiment [2]. As for `O=S1(=O)N=C(CCc2ccccc2)Nc2c(Br)cc(Br)cc21`, the inhibition in experiment [3] stood at 15%. Regarding `O=S1(=O)N=C(CCc2ccc(Br)cc2)Nc2c(Br)cc(Br)cc21`, the inhibition in experiment [3] stood at 10%. As for `CCCCC1=Cc2ccccc2S(=O)(=O)N1`, the inhibition in experiment [3] came to 12%. As for `O=c1cc(CCc2ccccc2)oc2c(Br)cc(Cl)cc12`, the inhibition in experiment [3] is 75%. `O=C1c2ccccc2S(=O)(=O)N1CCc1ccccc1`: the values for the inhibition in experiment [1], in experiment [2] and in experiment [3] were 14%, 14% and 34%, respectively. As for `CCCCC1=Cc2ccc(Br)cc2S(=O)(=O)N1`, in experiment [3], the inhibition came out at 29%. The same measure, in the same setting: the value for `O=S1(=O)NC(CCc2ccccc2)=Cc2ccccc21` was 15%. Take `CCCCCN1C(=O)c2ccc(Br)cc2S1(=O)=O`: the inhibition in experiment [3] came to 6.9%.
